Laboratory results as given in ChEMBL document CHEMBL2429851, “New synthesis and tritium labeling of a selective ligand for studying high-affinity γ-hydroxybutyrate (GHB) binding sites” (J Med Chem, 2013).
Activity calls are given as the source filed them. The calls are words filed in the database; no cut-off is given here.

Assays:
[1] = (§1) Displacement of [3H]-3-hydroxycyclopent-1-enecarboxylic acid from GHB binding site in Sprague-Dawley rat cerebral cortex after 1 hr by scintillation counting analysis; format: tissue-based
Method in brief: (§2)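 Rat cerebrocortical membranes incubated with 10 nM [3H]-ligand and competitor over a concentration range. Conditions follow the earlier [3H]NCS-382 protocol. Non-specific binding defined with 1 mM GHB. IC50 taken from inhibition curves. Each experiment run in triplicate, with three additional repeats.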

[2] = Radiochemical stability of the compound in aqueous solution of gentisic acid by HPLC analysis; format: physicochemical; conditions: buffer
Method in brief: (§3)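 [3H]-labelled compound tested for protection against radiolysis in four formulations, including ethanol and aqueous gentisic acid (50 mM), at 1 mCi/mL. Stability followed by HPLC (area%, 245 nm).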

[3] = Radiochemical stability of the compound in ethanol at 1 mCi/mL by HPLC analysis; format: physicochemical; method in brief: as §3
Rattus norvegicus [4] = organism: Rattus norvegicus; conditions: Sprague-Dawley, Cerebral cortex, at 100 µM
MDCK [5] = test: Apparent permeability from basolateral to apical side in MDCK cells expressing MDR1; format: ADME, cell-based, Canis lupus familiaris; conditions: dog
[6] = Ratio of drug level in brain to plasma in C57 mouse at 10 mg/kg, po after 30 mins by LC-MS/MS analysis; format: ADME, organism-based; design: dose 10 mg/kg, route oral; conditions: read-out: BPR
Method in brief: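 Mice dosed orally at 10 mg/kg, a single acute dose. Brain and plasma sampled 30 minutes after dosing, and the brain-to-plasma concentration ratio calculated.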

MDCK [7] = test: Apparent permeability from apical to basolateral side in MDCK cells expressing MDR1; format: ADME, cell-based, Canis lupus familiaris; conditions: dog
Rattus norvegicus [8] = organism: Rattus norvegicus; conditions: Sprague-Dawley, Cerebral cortex, at 1 mM
Rattus norvegicus [9] = organism: Rattus norvegicus; test: as §1; format: tissue-based; method in brief: as §2
[10] = Chemical stability of the compound in Milli-Q water at -30 degC by HPLC analysis; format: physicochemical; conditions: buffer
Method in brief: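 HPLC purity tracking (area%, 245 nm) of the compound dissolved at 2 mg/mL in MilliQ water (pH 3.5). Stored at −30±2°C and also at room temperature, sampled over time (days to over a year).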

[11] = Displacement of [3H]NCS-382 from GHB binding site in Sprague-Dawley rat brain synaptic membranes after 1 hr by scintillation counting analysis; format: cell membranes, Membrane

Q: For `O=C([O-])C1=CC(O)CC1.[Na+]` (stereo not given), which IC50 [1] is on record?
A: The IC50 was 0.116 µM.

Q: And the pIC50 [1]?
A: The pIC50 was 6.93.

Q: What does the source list for `[3H]C1(O)C=C(C(=O)O)CC1` (stereo not given)?
A: Stability [2]: Stable; Stability [3]: Stable

Q: What does the source list for `O=C(O)/C=C1\CCCc2ccccc2C1O` (stereo not given)?
A: inhibition (Rattus norvegicus [4]): Active; permeability (MDCK [5]): impermeable; Kp at 0.5 h [6]: 0.38; permeability (MDCK [7]): impermeable

Q: Which inhibition (Rattus norvegicus [4]) does the source give for `COc1ccc(-c2ccc(=N)n(CCCC(=O)O)n2)cc1` here?
A: The inhibition was “Active”.

Q: Which inhibition (Rattus norvegicus [8]) does the source give for `NCC(CC(=O)O)c1ccc(Cl)cc1` (stereo not given) here?
A: Its inhibition is “inactive”.

Q: With `O=C(O)C1=CC(O)CC1` (stereo not given) as the molecule, how does the inhibition (Rattus norvegicus [9]) read?
A: Its inhibition is “Dose-dependent effect”.

Q: Which results are given for `O=C(O)C1=CC(O)CC1` (racemic) [listing 1 of 2 here]?
A: permeability (MDCK [5]): impermeable; Kp at 0.5 h [6]: 0.37; IC50 [1]: 0.073 µM; pIC50 [1]: 7.14; Stability [10]: 16 months; Ki [11]: 0.16 µM; permeability (MDCK [7]): impermeable

Q: For `O=C(O)C1=CC(O)CC1` (racemic) [listing 2 of 2 here], which inhibition (Rattus norvegicus [9]) is on record?
A: The inhibition was “Dose-dependent effect”.

Q: For `O=C(O)CCCO` [OXYBATE], which permeability (MDCK [5]) is on record?
A: Its permeability is “impermeable”.

Q: And the Kp at 0.5 h [6]?
A: The Kp at 0.5 h was 0.2.

Q: And the inhibition (Rattus norvegicus [9])?
A: Its inhibition is “Dose-dependent effect”.

Q: What about the IC50 [1] of the same molecule?
A: Its IC50 is 1.14 µM.

Q: And the pIC50 [1]?
A: Its pIC50 is 5.94.

Q: What about the permeability (MDCK [7]) of the same molecule?
A: Its permeability is “impermeable”.
